Experiment [1] in a line: reducers of endogenous Her2 protein level, primary screen, SKBR3 breast tumor cells, AlphaScreen, ATP viability (AID 461).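 For Her2 level: lower value means less Her2 protein in the cells.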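 For viability: percent of carrier control wells set as 100% viability.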 The conditions noted are these: 18-24 h, measured here: SKBR3 viability, ATP luminescence, at 10 µM. (In general: In Alpha technology, singlet oxygen from a donor bead excites a nearby acceptor bead.)
The target in experiment [2] is Receptor tyrosine-protein kinase erbB-2 (Homo sapiens) (UniProt P04626). The description is as above. The following applies: 18-24 h, at 10 µM, stronger effect = lower value.
Receptor tyrosine-protein kinase erbB-2 (Homo sapiens), sequence (P04626 whole entry, looked up): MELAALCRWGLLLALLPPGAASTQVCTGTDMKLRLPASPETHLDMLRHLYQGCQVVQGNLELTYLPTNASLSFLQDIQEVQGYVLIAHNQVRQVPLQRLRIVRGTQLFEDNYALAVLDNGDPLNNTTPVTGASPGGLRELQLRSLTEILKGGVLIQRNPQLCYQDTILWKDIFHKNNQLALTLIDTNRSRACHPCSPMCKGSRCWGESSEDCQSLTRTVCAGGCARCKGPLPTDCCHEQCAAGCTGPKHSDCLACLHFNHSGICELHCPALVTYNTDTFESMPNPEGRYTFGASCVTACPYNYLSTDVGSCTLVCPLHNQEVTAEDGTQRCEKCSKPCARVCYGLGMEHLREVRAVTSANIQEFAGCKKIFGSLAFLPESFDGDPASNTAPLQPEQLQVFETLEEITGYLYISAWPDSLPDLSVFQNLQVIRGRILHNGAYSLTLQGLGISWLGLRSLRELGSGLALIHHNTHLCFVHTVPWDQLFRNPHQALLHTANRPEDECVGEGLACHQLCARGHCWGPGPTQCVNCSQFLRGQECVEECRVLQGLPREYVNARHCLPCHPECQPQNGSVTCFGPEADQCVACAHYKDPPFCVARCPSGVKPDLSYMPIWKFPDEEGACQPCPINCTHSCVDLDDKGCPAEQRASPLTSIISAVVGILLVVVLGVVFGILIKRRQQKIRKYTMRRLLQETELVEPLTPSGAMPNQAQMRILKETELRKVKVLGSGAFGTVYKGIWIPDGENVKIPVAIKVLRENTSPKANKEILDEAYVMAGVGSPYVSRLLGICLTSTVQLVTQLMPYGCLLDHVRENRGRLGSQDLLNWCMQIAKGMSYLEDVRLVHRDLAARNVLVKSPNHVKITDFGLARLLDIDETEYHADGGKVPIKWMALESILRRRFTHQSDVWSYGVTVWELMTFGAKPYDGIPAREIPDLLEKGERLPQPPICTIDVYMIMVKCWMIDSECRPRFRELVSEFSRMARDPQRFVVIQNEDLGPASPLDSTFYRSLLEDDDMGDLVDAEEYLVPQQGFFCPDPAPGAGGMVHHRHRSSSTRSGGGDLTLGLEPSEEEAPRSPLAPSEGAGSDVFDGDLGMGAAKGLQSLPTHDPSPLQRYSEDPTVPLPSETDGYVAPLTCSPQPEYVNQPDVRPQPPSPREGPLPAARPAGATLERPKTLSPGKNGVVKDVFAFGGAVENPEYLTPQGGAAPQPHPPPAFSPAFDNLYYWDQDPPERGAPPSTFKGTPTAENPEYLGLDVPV
A short description of experiment [3]: SK-BR-3 cell growth inhibitors, pilot screen, 24 h, human (AID 572;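 active = viability at or below 10% of carrier control in both of two separate runs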;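 note: compound exposure lasted between 18 and 24 h rather than exactly 24 h; 100% = carrier-treated control wells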). The following applies: SK-BR-3 viability, CellTiter-Glo luminescence, at 10 µM, stronger effect = lower value. In general terms: ATP-based viability assays read luminescence as a measure of living cells.
Experiment [4] in a line: HUVEC growth inhibition – cell-based, human, primary screen (AID 575;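 active = viability at or below 30% in both replicate assays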;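 note: 100% = median of untreated cell wells with 0.1% DMSO on each plate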). The conditions noted are these: HUVEC proliferation, CellTiter-Glo luminescence, 72 h; at 10 µM; stronger effect = lower value. In a few lines: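 material = primary HUVEC, no more than 12 passages | input = 1250 cells per well | controls = vehicle and MePR control wells | measured by = CTG luminescence | times = 72 h compound incubation | format = collagen-coated 384-well format | read-out = % viability vs DMSO wells | doses = single 10 µM dose, 0.1% DMSO, from 5x medium stock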

A short description of experiment [5]: growth inhibitors of H69AR lung tumor, primary screen, human, duplicate replicates (AID 580;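 active = viability at or under a set limit in both replicates, limit being median viability minus 3 SD, cut at about 48% in these data, passing the limit was not always enough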;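 note: 100% = mean luminescence of untreated wells and 0% = no signal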). The following applies: H69AR lung tumor cells viability, ATP luminescence, 72 h; at 10 µM; stronger effect = lower value.
Experiment [6] can be described thus: reversal of MRP1-mediated doxorubicin resistance, pilot screen, H69AR cells, doxorubicin co-treatment (AID 601;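 active = viability loss from added drug above about 55%, and viability with drug at most 40%, in both replicates, limit read from the data, passing the limit was not always enough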). The following applies: CellTiter-Glo, 72 h, at 10 µM; for differential viability (reversal): stronger effect = higher value.
Experiment [7] is described as follows: 384-well plate pilot, post-Golgi transport modulator project, inhibition of yeast transport mutant growth (AID 636; in the data active = inhibition above about 31%). The conditions noted are these: absorbance 615 nm, about 18 h, stronger effect = higher value.
Experiment [8] in a line: growth suppression of yeast trafficking mutant, preliminary HTS, modulators of trafficking downstream of Golgi apparatus project, 1536-format plate, OD 615 nm (AID 637; in the data active = inhibition above about 30%). The conditions noted are these: yeast transport mutant growth, absorbance 615 nm, 18 h; stronger effect = higher value.
The mark [9] stands for this setting: H69AR cells + 2 uM doxorubicin, measured here: viability with 2 uM doxorubicin, stronger effect = lower value.
[10] abbreviates: H69AR cells, compound alone cytotoxicity.

Active and inactive are the calls of the source.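 Rule for the calls, unless noted: active = Her2 level under about 52% in both replicate screens, with viability over 70% of control (limit read from the data); inconclusive = Her2 under the limit in one screen only, or viability under 70%; inactive = Her2 level above the set limit.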

The term viability denotes a read-out of living cells in per cent, often relative to untreated cells. The term inhibition denotes the change of the read-out against control, counted positive when it falls.

With `CC1CCN(S(=O)(=O)c2ccc(NC(=O)CSc3nnnn3C)cc2)CC1`, the viability in experiment [1] was 94.5%; in experiment [3] it was 94.5% (inactive); in experiment [4], 76.3% (inactive); in experiment [5], 101% (inactive); in experiment [6] (setting [9]), 78.7%; in experiment [6] (setting [10]) it was 101%. Besides, in experiment [2], the Her2 level was 103% (inactive). In addition, the differential viability (reversal) in experiment [6] (H69AR cells + 2 uM doxorubicin) was 22% (inactive). Moreover, the inhibition was -5.92% (inactive) in experiment [7] and -3.49% (inactive) in experiment [8].

In the case of `CCC1=C(C(=O)OC)C(c2cc(OC)ccc2OC)C(C#N)=C(N)O1` (stereo not given), the viability in experiment [1] is 99.5%; in experiment [3] it was 99.5% (inactive); in experiment [4], 71.9% (inactive); in experiment [5] it was 87.2% (inactive); in experiment [6] (setting [9]), 87.2%; in experiment [6] (setting [10]), 87.2%. For the same compound, the Her2 level in experiment [2] was 87.5% (inactive). Further, the differential viability (reversal) in experiment [6] (H69AR cells + 2 uM doxorubicin) is -0.035% (inactive). The inhibition is -6.67% (inactive) in experiment [7] and -0.98% (inactive) in experiment [8].

As to `O=C(Nc1cccnc1)c1cccc(NC(=O)c2ccco2)c1`, the viability is 97.5% in experiment [1]; 97.5% (inactive) in experiment [3]; 94.4% (inactive) in experiment [4]; 89.9% (inactive) in experiment [5]; 89.3% in experiment [6] (setting [9]); 89.9% in experiment [6] (setting [10]). Besides, the Her2 level in experiment [2] is 85% (inactive). For the same compound, the differential viability (reversal) in experiment [6] (H69AR cells + 2 uM doxorubicin) is 0.575% (inactive). Moreover, the inhibition was -1.56% (inactive) in experiment [7] and 4.1% (inactive) in experiment [8].

As for `N#Cc1ccc(COC(=O)Cn2nnc(-c3ccccc3)n2)cc1`, the viability in experiment [1] was 111%; in experiment [3] it was 111% (inactive); in experiment [4], 89.5% (inactive); in experiment [5] it was 70.7% (inactive); in experiment [6] (setting [9]) it was 64.1%; in experiment [6] (setting [10]), 70.7%. Also, the Her2 level in experiment [2] is 96% (inactive). The differential viability (reversal) in experiment [6] (H69AR cells + 2 uM doxorubicin) is 6.57% (inactive). Besides, the inhibition in experiment [7] was -3.12% (inactive); in experiment [8], -0.95% (inactive).

As for `COc1ccc(OC)c(S(=O)(=O)Nc2ccccc2C(=O)O)c1`, the viability was 109% in experiment [1]; 109% (inactive) in experiment [3]; 98.3% (inactive) in experiment [4]; 99% (inactive) in experiment [5]; 87.2% in experiment [6] (setting [9]); 99% in experiment [6] (setting [10]). Moreover, in experiment [2], the Her2 level was 100% (inactive). Further, the differential viability (reversal) in experiment [6] (H69AR cells + 2 uM doxorubicin) is 11.8% (inactive). Moreover, the figures for the inhibition in experiment [7] and in experiment [8] were -4.4% (inactive) and 0.16% (inactive), respectively.

With `O=C(Nc1ccc(-c2noc(-c3cccs3)n2)cc1)c1cccnc1`, the viability is 74.5% in experiment [1]; 74.5% (inactive) in experiment [3]; 54% (inactive) in experiment [4]; 32.9% (active) in experiment [5]; 79.5% in experiment [6] (setting [9]); 32.9% in experiment [6] (setting [10]). Also, the Her2 level in experiment [2] was 93% (inactive). Also, the differential viability (reversal) in experiment [6] (H69AR cells + 2 uM doxorubicin) is -46.6% (inactive). For the same compound, the inhibition is -0.81% (inactive) in experiment [7] and -8.69% (inactive) in experiment [8].

Regarding `COC(=O)c1cc(OC)c(OCc2cc(C(=O)OC)oc2C)c(OC)c1`, the viability in experiment [1] was 95%; in experiment [3], 95% (inactive); in experiment [4], 107% (inactive); in experiment [5], 90.7% (inactive); in experiment [6] (setting [9]), 89.7%; in experiment [6] (setting [10]), 90.7%. The Her2 level in experiment [2] is 89.5% (inactive). In addition, the differential viability (reversal) in experiment [6] (H69AR cells + 2 uM doxorubicin) is 1.03% (inactive). Moreover, the inhibition in experiment [7] is -9.32% (inactive); in experiment [8], 1.8% (inactive).

Turning to `CCc1ccc(C2CC(c3ccccc3)n3ncnc3N2)cc1` (stereo not given), the viability in experiment [1] is 80%; in experiment [3], 80% (inactive); in experiment [4], 83.1% (inactive); in experiment [5], 88.1% (inactive); in experiment [6] (setting [9]) it was 84.3%; in experiment [6] (setting [10]), 88.1%. Further, in experiment [2], the Her2 level was 86% (inactive). The differential viability (reversal) in experiment [6] (H69AR cells + 2 uM doxorubicin) is 3.85% (inactive). In addition, the inhibition was 3.59% (inactive) in experiment [7] and 0.67% (inactive) in experiment [8].

Regarding `COc1ccc(C(=O)NCCSc2ccccn2)cc1`, the viability in experiment [1] is 97%; in experiment [3], 97% (inactive); in experiment [4], 102% (inactive); in experiment [5], 96% (inactive); in experiment [6] (setting [9]), 78.6%; in experiment [6] (setting [10]), 96%. Also, the Her2 level in experiment [2] is 108% (inactive). The differential viability (reversal) in experiment [6] (H69AR cells + 2 uM doxorubicin) was 17.4% (inactive). Besides, the inhibition in experiment [7] is -7.07% (inactive); in experiment [8] it was 0.32% (inactive).

As to `CCN(CC)CCCNS(=O)(=O)c1ccc(OC)cc1`, the viability in experiment [1] is 114%; in experiment [3], 114% (inactive); in experiment [4] it was 103% (inactive); in experiment [5] it was 90.3% (inactive); in experiment [6] (setting [9]), 98.9%; in experiment [6] (setting [10]) it was 90.3%. The Her2 level in experiment [2] is 89% (inactive). Besides, the differential viability (reversal) in experiment [6] (H69AR cells + 2 uM doxorubicin) is -8.58% (inactive). For the same compound, the values for the inhibition in experiment [7] and in experiment [8] were -5.32% (inactive) and -2.3% (inactive), respectively.

For `Cc1ccc(OCC(O)Cn2c(=N)n(CCN3CCCCC3)c3ccccc32)cc1` (stereo not given), the viability is 79% in experiment [1]; 79% (inactive) in experiment [3]; 2.43% (active) in experiment [4]; 18.6% (active) in experiment [5]; 21.7% in experiment [6] (setting [9]); 18.6% in experiment [6] (setting [10]). For the same compound, the Her2 level in experiment [2] was 63% (inactive). Moreover, the differential viability (reversal) in experiment [6] (H69AR cells + 2 uM doxorubicin) is -3.16% (inactive). Further, the inhibition is -4% (inactive) in experiment [7] and -0.33% (inactive) in experiment [8].

In the case of `CC(=O)Nc1c2c(nn1-c1ccc(C)cc1C)CSC2`, the viability in experiment [1] is 109%; in experiment [3], 109% (inactive); in experiment [4], 101% (inactive); in experiment [5], 90.7% (inactive); in experiment [6] (setting [9]), 93.2%; in experiment [6] (setting [10]), 90.7%. Besides, in experiment [2], the Her2 level is 113% (inactive). Further, in experiment [6] (H69AR cells + 2 uM doxorubicin), the differential viability (reversal) is -2.51% (inactive). The values for the inhibition in experiment [7] and in experiment [8] were -1.17% (inactive) and -2.54% (inactive), respectively.

As to `CCn1c(SCC(N)=O)nc2c1c(=O)n(C)c(=O)n2C`, the viability in experiment [1] was 107%; in experiment [3], 107% (inactive); in experiment [4], 90% (inactive); in experiment [5] it was 95.9% (inactive); in experiment [6] (setting [9]), 91.1%; in experiment [6] (setting [10]), 95.9%. Moreover, in experiment [2], the Her2 level is 95% (inactive). The differential viability (reversal) in experiment [6] (H69AR cells + 2 uM doxorubicin) was 4.83% (inactive). In addition, the inhibition was -2.63% (inactive) in experiment [7] and -1.27% (inactive) in experiment [8].

For `CN(C=C1C(=O)CC(C)(C)CC1=O)CCN1CCNCC1`, the viability was 120% in experiment [1]; 120% (inactive) in experiment [3]; 90.3% (inactive) in experiment [4]; 96% (inactive) in experiment [5]; 85.8% in experiment [6] (setting [9]); 96% in experiment [6] (setting [10]). In experiment [2], the Her2 level is 102% (inactive). The differential viability (reversal) in experiment [6] (H69AR cells + 2 uM doxorubicin) is 10.2% (inactive). The inhibition was -4.21% (inactive) in experiment [7] and 2.13% (inactive) in experiment [8].

With `COc1ccccc1OCCOc1ccccc1/C=N/n1cnnc1`, the viability in experiment [1] was 81.5%; in experiment [3], 81.5% (inactive); in experiment [4], 96.4% (inactive); in experiment [5], 70.9% (inactive); in experiment [6] (setting [9]), 93.5%; in experiment [6] (setting [10]), 70.9%. Besides, the Her2 level in experiment [2] was 104% (inactive). The differential viability (reversal) in experiment [6] (H69AR cells + 2 uM doxorubicin) is -22.5% (inactive). Further, the inhibition in experiment [7] was 1.28% (inactive); in experiment [8], -5% (inactive).

`Cc1ccc(NC(=O)C2CCCN2S(=O)(=O)c2cccc3cccnc23)cc1F` (stereo not given): the viability in experiment [1] was 98%; in experiment [3], 98% (inactive); in experiment [4] it was 102% (inactive); in experiment [5] it was 93.7% (inactive); in experiment [6] (setting [9]) it was 100%; in experiment [6] (setting [10]), 93.7%. The Her2 level in experiment [2] was 97.5% (inactive). Also, the differential viability (reversal) in experiment [6] (H69AR cells + 2 uM doxorubicin) is -6.31% (inactive). The inhibition was -4% (inactive) in experiment [7] and 3.93% (inactive) in experiment [8].
